Bioassay records as filed in PubChem BioAssay.
DAGLB inh: diacylglycerol lipase beta (human) inhibition. actives 0.059% (n = 340,000). inhibition, % at 5.17 µM. HEK293T DAGLB membrane lysate, EnzChek fluorogenic substrate; in the data active means inhibition above about 34%
Target sequence (Q8NCG7 whole entry, looked up): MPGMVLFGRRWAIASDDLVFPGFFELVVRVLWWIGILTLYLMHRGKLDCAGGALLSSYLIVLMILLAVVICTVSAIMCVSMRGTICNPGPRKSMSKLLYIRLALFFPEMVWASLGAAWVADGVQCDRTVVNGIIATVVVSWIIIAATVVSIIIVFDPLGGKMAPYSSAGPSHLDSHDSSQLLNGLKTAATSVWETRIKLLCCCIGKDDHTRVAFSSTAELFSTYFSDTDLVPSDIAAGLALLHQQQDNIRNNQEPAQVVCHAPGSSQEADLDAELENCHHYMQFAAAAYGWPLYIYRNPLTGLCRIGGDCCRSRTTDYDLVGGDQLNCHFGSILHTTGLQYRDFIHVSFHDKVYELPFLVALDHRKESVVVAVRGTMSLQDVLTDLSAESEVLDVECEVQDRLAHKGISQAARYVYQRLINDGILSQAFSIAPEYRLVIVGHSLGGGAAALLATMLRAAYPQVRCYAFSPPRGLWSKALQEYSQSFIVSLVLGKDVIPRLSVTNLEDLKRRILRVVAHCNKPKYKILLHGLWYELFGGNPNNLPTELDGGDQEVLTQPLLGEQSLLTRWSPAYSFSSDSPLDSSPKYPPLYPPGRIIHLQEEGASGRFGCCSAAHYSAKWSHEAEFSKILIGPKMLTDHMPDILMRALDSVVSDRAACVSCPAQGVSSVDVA
SKN-1 inh: C. elegans SKN-1 inhibition. C. elegans VP596 Pgst-4::GFP/RFP ratio, acrylamide-induced, 24 h. inhibition, % at 21.8 µM. actives 0.49% (n = 360,000);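 active means interference check ratio from 0.5 to 1.5 plus GFP to RFP signal ratio inhibition reaching or exceeding a fixed threshold, cut at about 30% in these data, passing the limit was not always enough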
MT1-MMP act inh: MT1-MMP (human) activation inhibition; HT1080 RFP-PRO-GFP cells, GFP/RFP ratio fluorescence, overnight; percent of plate control window, DMSO zero; GFP/RFP ratio change, % at 20 µM; P50281; actives 0.061% (n = 360,000);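 active means GFP/RFP ratio change of at least 30% with cell ATP level not reduced by more than half and red fluorescence within 50% of control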
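Assay system – RFP-PRO-GFP reporter HT1080 cells · Compound dosing – single dose of 20 µM compound, 1% DMSO final · Incubation – overnight compound exposure at 37 °C · Measure – GFP/RFP fluorescence ratio · Benchmarks – DMSO wells and RFP-L50D-GFP cells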
Cneo AK release: Cryptococcus neoformans lysis via adenylate kinase release. C. neoformans lysis, adenylate kinase release luminescence, 4 h; normalised: neutral wells 0, clomiphene wells 100. lysis activity, % at 15 µM. actives 0.2% (n = 360,000). AID 651654;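 active means mean lysis activity across replicates of at least 80%, whatever share of replicates individually reach that level; inactive means mean lysis activity below 80%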
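Schedule: static 4 h at 37 °C with compound, 1 h detection; system: C. neoformans cells; benchmarks: Clomiphene as positive control; buffer or medium: fresh YPD medium; measure: luminescence rise reflecting yeast cell lysis; measured by: luminescent adenylate kinase detection reagent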
Ecoli rRNA inh: inhibits bacterial ribosomal RNA function over humanized ribosomes; actives 1.6% (n = 350,000); GFP signal change (wild-type ribosome), % (concentration not given with the values); AID 720706; E. coli WT GFP vs humanized-ribosome RFP mutants, fluorescence, 24 h; stronger effect = lower value; DMSO median 0, no signal -100;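 active means significant combined selectivity score with lowered wild-type GFP, culture density cut under 30%, mutant RFP and density less affected; inactive means any of these conditions unmet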
iPSC survival up: hiPSC single-cell survival enhancement; ATPlite luminescence; 100% = ROCK inhibitor wells, 0% = DMSO; survival enhancement, % at 20 µM; actives 0.044% (n = 360,000); AID 602274; in the data active means survival enhancement above about 18%;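 further: cells exposed to compounds for 16 hours before the ATP read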
AID977621: growth inhibition of wild-type GFP E. coli, dose response, H69 mutant RFP, cherry-pick. E. coli wild-type GFP strain growth, fluorescence, 24 h. activity change, negative = inhibition at 50 µM. shares compounds with Ecoli rRNA inh. 1,900 tested, under 10 active. AID 977621;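 active means Wild-type ribosome reporter drop at least double the humanized mutant ribosome reporter drop, growth loss under a set limit; inconclusive means no clear call, values can overlap the other calls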;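 further: wild-type GFP and H69 mutant RFP strains grown together 50/50 in each well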
AID977628: growth of wild-type and h24-humanized E. coli strains – h24 mutant RFP vs wild-type GFP, cherry-pick, dose response; shares compounds with Ecoli rRNA inh; E. coli WT GFP strain growth, fluorescence, 24 h; activity change, negative = inhibition at 50 µM; 1,900 tested, under 10 active; AID 977628;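 active means compound lowering the normal-ribosome reporter at least twice as much as the humanized-ribosome reporter, growth loss under a set limit; inconclusive means no clear call, values can overlap the other calls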;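 further: wild-type GFP and h24 humanized RFP strains co-cultured 1 to 1 per well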
Numbers stand for hits; i = inactive; ? = inconclusive; nt = no result shown. A selection: hits, their analogues and other compounds. The true share with any hit is near 1.8%.

SMILES | DAGLB inh | SKN-1 inh | MT1-MMP act inh | Cneo AK release | Ecoli rRNA inh | iPSC survival up | AID977621 | AID977628
COc1ccc(NC(=O)c2ccc(COc3ccccc3)o2)c(OC)c1 | i | i | i | i | i | i | nt | nt
COc1ccc(C2CN=NC23CCc2ccccc2C3=O)cc1 (stereo not drawn) | i | i | i | i | -20 | i | i | nt
COc1cc(OC)c(NS(=O)(=O)c2cccc(C(=O)OCC(=O)NCC3CCCO3)c2)cc1Cl (stereo not drawn) | i | i | i | i | -23 | i | i | i
COc1ccc2cc(CO)c3cc(OC)c(OC)cc3c2c1 | i | i | i | i | -28 | i | i | nt
CC(C)CN(C(=O)c1ccco1)c1nc2ccccc2s1 | i | i | i | nt | -19 | i | nt | ?
CN(C)C(=O)C[C@H]1CC[C@H]2[C@@H](COC[C@H](O)CN2Cc2ccc(C(F)(F)F)cc2)O1 | nt | nt | nt | i | i | nt | nt | nt
O=c1c2cc(Br)ccc2[nH]c(=S)n1Cc1ccccn1 | i | i | nt | nt | i | i | nt | nt
CCC(=O)Nc1ccc2c(c1)C(=O)N(C)C[C@@H](OC)[C@@H](C)CN(C(=O)c1cnccn1)[C@@H](C)CO2 | nt | nt | nt | i | i | nt | nt | nt
COc1cccc(CN(C)C(=O)C23CC4CC(CC(NC(C)=O)(C4)C2)C3)c1OC | i | i | i | i | i | i | nt | nt
CN(C)c1ccc(-c2nnn(CC(=O)Nc3ccccc3N3CCOCC3)n2)cc1 | i | i | i | i | -16 | i | i | i
COc1ccc2c3c([nH]c2c1)[C@H](CO)N(C(=O)c1ccc(F)cc1)CC31CCN(C)CC1 | nt | nt | nt | nt | i | nt | nt | nt
C[C@@H]1CN([C@@H](C)CO)C(=O)Cc2cc(NS(=O)(=O)c3ccc(Cl)cc3)ccc2O[C@H]1CN(C)S(=O)(=O)c1cn(C)cn1 | nt | nt | nt | i | i | nt | nt | nt
CN1c2ccc(Cl)cc2C(=O)NC1C1CC=CCC1 (stereo not drawn) | i | i | i | i | -23 | i | i | nt
O=C(NCC[C@H]1CC[C@H](NC(=O)C2CCCCC2)[C@H](CO)O1)c1ccc(F)cc1 | nt | nt | nt | i | i | nt | nt | nt
O=C(Nc1cc(F)ccc1F)N1CCCCN2[C@@H](CO)[C@H](c3ccc(-c4ccncc4)cc3)[C@@H]2C1 | nt | nt | nt | i | -19 | nt | i | nt
CS/C(=N\S(=O)(=O)c1cccs1)Nc1ccc(F)c(Cl)c1 | i | i | i | nt | i | i | nt | nt
CCOC(=O)c1sc(NC(=O)CN2CCN(c3ccccc3)CC2)nc1C | i | i | i | i | -20 | i | nt | i
Cc1cc(C)c(OCC(=O)OCC(=O)N2CCc3ccccc3C2)c(C)c1 | i | i | i | i | -16 | i | nt | i
O=C(COC(=O)c1ccc(Br)o1)Nc1cccc(S(=O)(=O)N2CCCCC2)c1 | i | i | i | i | i | i | nt | nt
FC(F)(F)c1ccc(CN2C[C@@H]3C(c4ccccc4)C4(c5cccnc5)CC3(C4)[C@H]2c2ccccc2)cc1 (stereo partly drawn) | i | i | i | i | i | i | nt | nt
C[C@@H]1CN([C@@H](C)CO)C(=O)c2cccc(NC(=O)c3ccncc3)c2O[C@H]1CN(C)C(=O)Nc1ccc(F)cc1 | nt | nt | nt | i | i | nt | nt | nt
CC1(C(=O)NS(=O)(=O)c2cccc(Cl)c2)CCN1C(=O)C1(c2ccc(Cl)cc2)CC1 (stereo not drawn) | nt | i | i | i | i | i | nt | nt
O=C1c2cccc3cccc(c23)C(=O)N1CCCn1ccnc1 | nt | i | i | i | -21 | i | i | ?
CCCCOc1ccc(-c2nnn(CCC(=O)N3CCOCC3)n2)cc1 | i | i | i | i | -22 | i | i | i
CN(C)S(=O)(=O)c1ccc(C(=O)OCC(=O)c2ccc3c(c2)NC(=O)CO3)cc1 | i | i | i | i | i | i | nt | nt
SMILES | DAGLB inh | SKN-1 inh | MT1-MMP act inh | Cneo AK release | Ecoli rRNA inh | iPSC survival up | AID977621 | AID977628
Cc1cccc(OCc2nnc(SCC(=O)Nc3ncc(C)s3)o2)c1 | i | i | i | nt | -34 | i | nt | i
Cc1ccc(S(=O)(=O)Nc2ccc3c(c2)CC(=O)N([C@H](C)CO)C[C@H](C)[C@@H](CN(C)S(=O)(=O)c2ccccc2)O3)cc1 | nt | nt | nt | i | i | nt | nt | nt
COc1ccccc1OCC(=O)Nc1ccc(S(=O)(=O)N2CCCCCC2)cc1 | i | i | i | i | -19.4 | i | i | nt
COc1ccc(C#Cc2ccc([C@@H]3[C@H](CO)N4CCCCN(C(=O)Nc5cccc(F)c5)C[C@@H]34)cc2)cc1 | nt | nt | nt | i | -49.0 | nt | nt | ?
O=C(c1ccc2c3c(cccc13)CC2)N1CCN(c2ncccn2)CC1 | i | i | i | i | -28 | i | i | i
CN1c2ccc(C#Cc3cccnc3)cc2[C@@H]2[C@@H](CCN2C(=O)c2cccc(F)c2)[C@H]1CO | nt | nt | nt | i | -38 | nt | i | nt
NNC(=O)c1ccc(CSc2cccc3cccnc23)cc1 | i | i | i | i | i | i | nt | nt
O=C(c1ccccc1)C1Oc2ccccc2C2CC(c3cccs3)=NN12 (stereo not drawn) | i | i | i | i | -21 | i | i | i
COCCn1c(SCc2nc3ccccc3s2)nc2ccccc21 | i | i | i | i | -19 | i | i | nt
C[C@@H]1CN([C@@H](C)CO)C(=O)c2cc(NC(=O)NC3CCCCC3)ccc2O[C@H]1CN(C)CC1CCCCC1 | nt | nt | nt | i | i | nt | nt | nt
CN(Cc1ccccc1NS(=O)(=O)c1ccc(Cl)cc1)C1CCCCC1 | i | i | i | i | -29 | i | i | ?
COc1ccc(Cl)cc1NC(=O)CN(C)CC(=O)NCc1cccs1 | i | i | i | i | i | i | nt | nt
O=C(C[C@@H]1C=C[C@H](NC(=O)Nc2ccc(F)cc2)[C@H](CO)O1)NCc1cccc(F)c1 | nt | nt | nt | i | i | nt | nt | nt
Cc1oc2c(CN3CCCCC3)c(O)ccc2c(=O)c1-c1ccc(Br)cc1 | i | i | i | i | i | i | nt | nt
Clc1ccc(-c2cn(-c3ccccc3)c3[n+]2CCS3)cc1 | i | i | i | nt | -18 | i | i | ?
COc1ccc(CC(=O)NC(C)c2ccc3ccccc3c2)cc1 (stereo not drawn) | i | i | i | i | -22.6 | i | nt | ?
CC1CCCN(C(=O)C(C)Nc2cc(Cl)ccc2N2CCOCC2)C1 (stereo not drawn) | i | i | i | nt | -29 | i | ? | nt
Cc1ccc(NC(=O)C[n+]2cc(-c3ccccc3)n3c2CCC3)c(C)c1 | i | i | i | nt | -21 | i | ? | ?
CCC1CN(C(=O)NCc2ccccc2)c2cc(Cl)ccc2O1 (stereo not drawn) | i | i | i | i | i | i | nt | nt
O=S(=O)(Cc1ccco1)Cc1nc(-c2ccc(Cl)cc2)cs1 | nt | i | i | i | -34 | i | i | i
O=C1N[C@H](Cc2ccccc2)COCc2cnnn2CC[C@@H]1Cc1cccc(F)c1 | nt | nt | nt | nt | i | nt | nt | nt
